Reference: ChEMBL document CHEMBL2401617, “Synthesis and biological evaluation of some novel thiazole compounds as potential anti-inflammatory agents” (2013)

Key:
Type in all cases: functional
[1] = system: Rattus norvegicus; test: Antiinflammatory activity in albino Wistar rat assessed as inhibition of carrageenan-induced paw oedema at 10 mg/kg, po administered 1 hr prior to carrageenan challenge measured at 1 hr post carrageenan challenge by plethysmometeric analysis relative to control
How it was run: (§1)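 Albino Wistar rats of either sex (130–150 g), 6 per group, fasted 12 h with water ad libitum. Indomethacin 10 mg/kg was given orally in 1 ml 20% v/v DMSO; controls received vehicle. One hour later, 0.1 ml 1% w/v carrageenan in 0.9% saline was injected subplantar into the left hind paw. Paw volume was read by plethysmometer at 0 and 1–4 h. % inhibition = [1 − (Vt/Vc)] × 100.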

[2] = system: Rattus norvegicus; test: Antiinflammatory activity in albino Wistar rat assessed as inhibition of carrageenan-induced paw oedema at 10 mg/kg, po administered 1 hr prior to carrageenan challenge measured at 3 hrs by plethysmometeric analysis relative to control; how it was run: as §1
[3] = system: Rattus norvegicus; test: Antiinflammatory activity in albino Wistar rat assessed as inhibition of carrageenan-induced paw oedema at 10 mg/kg, po administered 1 hr prior to carrageenan challenge measured at 2 hrs by plethysmometeric analysis relative to control; how it was run: as §1
[4] = system: Rattus norvegicus; test: Antiinflammatory activity in albino Wistar rat assessed as inhibition of carrageenan-induced paw oedema at 10 mg/kg, po administered 1 hr prior to carrageenan challenge measured at 4 hrs by plethysmometeric analysis relative to control; how it was run: as §1

COc1ccc2c(c1)c(CC(=O)O)c(C)n2C(=O)c1ccc(Cl)cc1 [INDOMETHACIN]
inhibition in vivo at 10 mg/kg [1]: 10.5%
inhibition in vivo at 10 mg/kg [2]: 75.5%
inhibition in vivo at 10 mg/kg [3]: 45.1%
inhibition in vivo at 10 mg/kg [4]: 91.3%
